Screening data: PubChem BioAssay, several laboratories
Platelet DG rel: inhibitors of platelet dense granule secretion, primary screen, cell-based, MLPCN, human platelets; 300,000 tested, 0.22% active; inhibition, %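 (compounds screened at 7.5 µM in platelet-rich plasma)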; human platelet-rich plasma, SFLLRN dense granule ATP release, luminescence;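 active = mean replicate score, as percent of positive control, at or above 50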
SENP7 block: SENP7 protease inhibitors, primary screen, biochemical, luminescence, uHTS | Sentrin-specific protease 7 (Homo sapiens), Q9BQF6 | recombinant SENP7, Z-RLRGG-aminoluciferin luminescence, 40 min | inhibition, % at 5 µM | 330,000 tested, 1.5% active | AID 434973, 2010;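 active = inhibition above about 50% at the single test dose, limit read from the data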;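 note: plate controls were DMSO with enzyme for no effect and no enzyme buffer wells for full effect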
SENP1 inh: human SENP1 catalytic domain inhibitors, primary screen, biochemical, FRET, uHTS; Sentrin-specific protease 1 (Homo sapiens), Q9P0U3; recombinant SENP1 catalytic domain, CyPet-SUMO1-YPet FRET cleavage; inhibition, % at 10 µM; 360,000 tested, 0.21% active; AID 624204, 2012;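 active = inhibition at least 30% at 10 µM, raw YFP signal under a set limit, fluorescence ratio 0.5 to 1.5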;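 note: 0% = enzyme with DMSO and 100% = no enzyme wells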
Target sequence (Q9P0U3 419-644 limits assumed): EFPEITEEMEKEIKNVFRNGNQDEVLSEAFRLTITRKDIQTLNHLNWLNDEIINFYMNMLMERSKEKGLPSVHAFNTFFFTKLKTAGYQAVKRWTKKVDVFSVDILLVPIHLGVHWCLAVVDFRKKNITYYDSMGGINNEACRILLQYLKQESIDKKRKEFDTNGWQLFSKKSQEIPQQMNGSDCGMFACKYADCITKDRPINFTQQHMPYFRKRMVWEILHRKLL
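Assay system: hSENP1 catalytic domain, recombinant. Amount: SENP1 enzyme, 20 pM final. Schedule: 50 min reaction, RT, dark. Technique: FRET, CFP and YFP emission. Control set: no-enzyme wells low, DMSO-plus-enzyme wells high control.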
SENP8 block-1: SENP8 protease inhibitors, primary screen, biochemical, luminescence. purified SENP8, Z-RLRGG-aminoluciferin cleavage. inhibition, % at 10 µM. 330,000 tested, 1.2% active. AID 2540, 2010; in the data active = inhibition above about 50%
Target sequence (Q96LD8 whole entry, looked up): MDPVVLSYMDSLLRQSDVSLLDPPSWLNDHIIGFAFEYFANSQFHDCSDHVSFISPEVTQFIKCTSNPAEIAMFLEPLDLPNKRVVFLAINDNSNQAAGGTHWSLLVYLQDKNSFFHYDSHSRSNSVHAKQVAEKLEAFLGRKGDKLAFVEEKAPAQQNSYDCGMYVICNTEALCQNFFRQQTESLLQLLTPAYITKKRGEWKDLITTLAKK
SENP6 block: SENP6 protease inhibitors, primary screen, biochemical, luminescence, uHTS; Sentrin-specific protease 6 (Homo sapiens), Q9GZR1; 330,000 tested, 1.8% active; AID 2599, 2010; inhibition, % at 10 µM; Recombinant SENP6 catalytic domain, aminoluciferin luminescence;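 active = inhibition above about 50% at the single tested dose, limit read from the data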;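 note: plate controls were DMSO wells with enzyme for no effect and DMSO wells lacking enzyme for full effect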
SENP8 block-2: human SENP8 protease inhibitors, primary screen, biochemical, fluorescence, Nedd8 protein substrate, uHTS; recombinant SENP8; inhibition, % at 20 µM; 360,000 tested, 0.64% active; AID 602440, 2012; in the data active = inhibition mostly above about 40%, no sharp cut-off; inactive = mostly below about 27%
SENP8 inh conf: human SENP8 protease inhibitors, confirmation, biochemical, Nedd8 protein substrate, single concentration. shares compounds with SENP8 block-2. purified SENP8, Nedd8-AMC/pro-Nedd8 cleavage fluorescence, 30 min. inhibition, % at 25 µM. 1,400 tested, 15% active; in the data active = inhibition mostly above about 39%, no sharp cut-off; inactive = mostly below about 34%
Numbers without * were called inactive; . = not tested or not shown. This is a sample that favours compounds with a hit; in the whole collection about 2.6% have one here.

SMILES | Platelet DG rel | SENP7 block | SENP1 inh | SENP8 block-1 | SENP6 block | SENP8 block-2 | SENP8 inh conf
O=C(O)C1CC(=O)N(C2CCCCC2)C1c1ccccc1 (centres undefined) | -8 | 4 | 2 | 0 | -19 | 41* | 10
COc1ccc(Cl)cc1NC(=O)C1CCCN(c2ncnc3c2nc2n3CCCCC2)C1 (centres undefined) | 2 | -1 | -1 | 9 | 0 | 10 | .
COc1cc(-c2cc(=O)c3c(O)cc(O)cc3o2)ccc1O | -3 | 32 | 10 | 24 | 41 | 56* | 16
CN(N=O)c1ccc(C=C2C=Cc3ccccc32)cc1 | . | . | 9 | . | . | 51* | 3
CSc1nnc(C)c(/C=C/NOCc2ccc(Cl)cc2)n1 | -2 | 7 | 1 | 3 | 25 | 44* | 40
O=C(O)c1c(N2CCCCC2)ccc([N+](=O)[O-])c1N1CCCCC1 | 1 | 7 | 1 | -2 | -4 | 40* | 23
O=S1(=O)CCN(Cc2ccccn2)CC1 | 7 | 8 | 1 | -2 | 3 | 8 | .
CC(=O)OCCNc1cc(SCc2ccco2)c2nonc2c1[N+](=O)[O-] | 7 | . | -9 | . | . | 76* | 10
O=S(=O)(c1ccccc1C(F)(F)F)N1C=CC(C(F)(F)F)=NCC1 | . | . | 0 | . | . | 41* | 8
O=C(NN=Cc1ccc(N2CCOCC2)s1)c1ccc([N+](=O)[O-])cc1 | . | -5 | 6 | -2 | -2 | 43* | 31
CC1(C)C=C2C(=NN(c3ccccc3)C(N)=C2C#N)CO1 | -4 | 10 | -15 | 36 | 24 | 54* | 97*
Cc1noc(C)c1S(=O)(=O)N1CCC(C(=O)NCCN2CCC(C)CC2)CC1 | 2 | -2 | 1 | -1 | -15 | 41* | 12
CC1(C(=O)N/N=C/c2ccc3c(c2)OCO3)CC1(Br)Br (centres undefined) | -9 | 3 | 1 | 6 | -2 | 0 | .
COc1cc(OC)c(NC(=O)CCNS(=O)(=O)c2ccc3c(c2)CC(C)N3C(C)=O)cc1Cl (centres undefined) | 1 | 9 | 1 | 0 | 1 | 10 | .
COc1cc(NC(=O)c2cc(-c3ccc4c(c3)OCO4)on2)cc(OC)c1OC | -34 | 2 | -2 | 6 | -9 | 5 | .
CC1Cc2ccccc2N1C(=O)c1nn(C)cc1Br (centres undefined) | 3 | -1 | 2 | -8 | -2 | 5 | .
CC(=O)N(C)C[C@@H]1Oc2ncc(Br)cc2C(=O)N([C@H](C)CO)C[C@@H]1C | . | . | -1 | . | . | 15 | .
Cc1ccccc1C(=O)N1CCN(c2ccc(NC(=O)c3ccc([N+](=O)[O-])o3)cc2)CC1 | -3 | 9 | 1 | 6 | -7 | 39* | 7
Cc1cnc(C=NNC(N)=S)c2cccc(N)c12 | . | . | 27 | . | . | 82* | 43*
O=C(Oc1ccc[nH]c1=O)C1CC1 | . | . | 1 | . | . | 0 | .
CN(C)c1ccc(NC(=S)NC(=O)/C=C/c2ccc(Cl)cc2)cc1 | 0 | 6 | 6 | 17 | -10 | 41* | 26
C(=N\Nc1nc(-c2cccnc2)nc2ccccc12)/c1ccccc1 | 25 | 1 | -8 | -13 | -10 | -305 | .
CCC(C)[C@H](NS(=O)(=O)c1ccc(C)cc1)C(=O)N1CCC(C(=O)N2CCC(C(=O)OC)CC2)CC1 (some centres undefined) | 18 | 6 | 2 | -3 | 13 | 46* | 3
CCS(=O)(=O)N1CCC(C(=O)N2CCc3ccccc3C2)CC1 | -2 | 9 | -11 | 1 | -4 | 44* | 77*
O=C(Nc1ccc(N2CCCC(O)C2)cc1)c1snc2c(=O)[nH]cnc12 (centres undefined) | 15 | -4 | 1 | -1 | -9 | 6 | .
SMILES | Platelet DG rel | SENP7 block | SENP1 inh | SENP8 block-1 | SENP6 block | SENP8 block-2 | SENP8 inh conf
CN(C)CC#Cc1cccc(-c2nc(C(=O)O)cc3c2[C@@H](CCO)N(S(=O)C(C)(C)C)C3)c1 (some centres undefined) | . | . | -2 | . | . | 10 | .
COC(=O)N/N=C1/C/C(=N\NC(=O)OC)c2ccccc21 | -2 | 15 | 2 | 18 | 16 | 81* | 96*
COc1ccc(NC(=O)N(C)C[C@H]2OCCCC[C@@H](C)Oc3ccc(N(C)C)cc3C(=O)N([C@H](C)CO)C[C@@H]2C)cc1 | . | . | 1 | . | . | -217 | .
Nc1ccc(O)c([N+](=O)[O-])c1 | . | 2 | 1 | 7 | 0 | 26 | .
O=C1CC(N(O)c2ccccc2)C(=O)N1c1cc(Cl)cc(Cl)c1 (centres undefined) | -10 | -1 | -1 | -11 | -6 | 44* | 17
CCc1ccc(N2C(=O)C(Cl)=C(N3CCOCC3)C2=O)cc1 | 7 | 9 | 9 | -7 | -6 | 41* | 13
O=C(/C=C/c1ccc(Cl)cc1)N1CCN(c2ccc(Cl)cc2[N+](=O)[O-])CC1 | -3 | 1 | 3 | -5 | -25 | 43* | 14
COc1ccc(NC(=O)CN2CCc3ccccc3C2)cc1S(=O)(=O)N1CCOCC1 | -7 | -6 | -6 | -10 | 5 | 47* | 8
CC(C)NC(=O)c1nc2ccccc2s1 | -2 | -3 | 1 | -7 | -14 | 15 | .
CCCCN1C(=O)/C(=C/C=C2\N(C)c3ccccc3C2(C)C)SC1=S | 5 | 0 | . | -4 | -1 | . | .
CC(C)(C)C(=O)Nc1cccc(-c2nc3ccccc3c(=O)o2)c1 | 14 | -1 | -46 | 2 | -5 | 1 | .
CCOc1cc(/C=C2\N=C(SC)SC2=O)cc([N+](=O)[O-])c1OC(C)=O | 10 | -8 | 7 | 10 | 16 | 45* | 9
CC1CC(C)(C)CC2(C1)NC(=O)N(CC(=O)N1CCN(Cc3ccc(C#N)cc3)CC1)C2=O (centres undefined) | . | 14 | 0 | -5 | -14 | 7 | .
CC(C)(C)c1ccc(CC(=O)N2CCC2(C)C(=O)O)cc1 (centres undefined) | . | . | 1 | . | . | 8 | .
O=[N+]([O-])c1cccc(S(=O)(=O)NCc2ccncc2)c1 | 11 | -7 | 2 | 4 | -24 | 5 | .
CC(C)[C@@H](C(=O)N[C@@H](CCc1ccc(O)cc1)C(=O)O)N(C)C(=O)[C@H](CO)NC(=O)[C@@H](O)[C@H](N)CCCCCCCCl | . | . | 4 | . | . | 55* | 17
